Assay results reported in ChEMBL document CHEMBL1157752, “Lessons learned from herbal medicinal products: the example of St. John's Wort (perpendicular)” (J Nat Prod, 2010).

How the values were obtained:
[1] = molecular target: T1, Alpha-2C adrenergic receptor (Homo sapiens, UniProt P18825); test: Binding affinity to adrenergic alpha2c receptor
T1 sequence (P18825 whole entry): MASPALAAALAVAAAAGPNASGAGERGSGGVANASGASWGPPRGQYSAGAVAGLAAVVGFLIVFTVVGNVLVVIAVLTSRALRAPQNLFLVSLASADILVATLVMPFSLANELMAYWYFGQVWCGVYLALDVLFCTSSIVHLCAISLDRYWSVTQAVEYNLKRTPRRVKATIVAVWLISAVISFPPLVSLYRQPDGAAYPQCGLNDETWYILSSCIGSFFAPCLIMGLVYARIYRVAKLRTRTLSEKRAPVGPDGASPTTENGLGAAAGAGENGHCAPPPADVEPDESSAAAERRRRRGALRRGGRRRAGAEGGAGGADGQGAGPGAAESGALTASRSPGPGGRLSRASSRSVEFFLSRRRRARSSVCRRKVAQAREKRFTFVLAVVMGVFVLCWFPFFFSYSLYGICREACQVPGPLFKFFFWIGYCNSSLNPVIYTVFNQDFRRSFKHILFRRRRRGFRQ

Rattus norvegicus [2] = test: Antidepressant activity in rat assessed as immobility time at 0.6 mg/kg, po by forced swimming test (reference value: 150.3 +/- 11.1 sec); format: functional
Rattus norvegicus [3] = test: Antidepressant activity in rat assessed as immobility time at 1.3 mg/kg, po by forced swimming test (reference value: 150.3 +/- 11.1 sec); format: functional
Method in brief: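 Rats received single compounds by mouth in a Porsolt forced swimming test. The read-out was immobility time in seconds, compared with a saline control, with imipramine 20 mg/kg po as the reference antidepressant. Values are mean ± SEM, n = 10 per group.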

[4] = molecular target: Delta-type opioid receptor (Homo sapiens, UniProt P41143); test: Binding affinity to delta opioid receptor
Chain of Delta-type opioid receptor (P41143 whole entry): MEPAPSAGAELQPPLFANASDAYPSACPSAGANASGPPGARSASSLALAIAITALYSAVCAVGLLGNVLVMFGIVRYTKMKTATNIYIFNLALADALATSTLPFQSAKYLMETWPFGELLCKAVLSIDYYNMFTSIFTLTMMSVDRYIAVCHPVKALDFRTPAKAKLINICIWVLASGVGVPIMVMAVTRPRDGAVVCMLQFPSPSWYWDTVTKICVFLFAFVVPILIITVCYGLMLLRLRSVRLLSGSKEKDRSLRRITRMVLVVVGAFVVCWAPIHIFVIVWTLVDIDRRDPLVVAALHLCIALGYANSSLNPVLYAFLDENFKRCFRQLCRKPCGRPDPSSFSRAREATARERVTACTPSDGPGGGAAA

Cytochrome P450 3A4 = Cytochrome P450 3A4 (Homo sapiens, UniProt P08684)
Chain of Cytochrome P450 3A4 (P08684 whole entry): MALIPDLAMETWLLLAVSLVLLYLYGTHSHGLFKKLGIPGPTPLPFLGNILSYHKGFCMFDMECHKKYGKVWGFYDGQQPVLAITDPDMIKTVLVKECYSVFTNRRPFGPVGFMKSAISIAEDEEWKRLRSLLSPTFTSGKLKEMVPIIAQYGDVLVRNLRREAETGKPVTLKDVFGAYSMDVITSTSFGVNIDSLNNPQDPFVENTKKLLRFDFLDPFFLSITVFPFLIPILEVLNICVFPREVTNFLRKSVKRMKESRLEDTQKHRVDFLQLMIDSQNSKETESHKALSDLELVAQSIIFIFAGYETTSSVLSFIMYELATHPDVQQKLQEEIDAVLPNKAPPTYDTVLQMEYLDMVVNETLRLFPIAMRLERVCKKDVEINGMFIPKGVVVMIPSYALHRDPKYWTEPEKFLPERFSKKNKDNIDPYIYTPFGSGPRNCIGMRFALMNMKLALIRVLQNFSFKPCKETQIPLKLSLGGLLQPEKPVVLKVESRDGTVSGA

Rattus norvegicus [5] = test: Antidepressant activity in rat assessed as immobility time at 20 mg/kg, po by forced swimming test (reference value: 169.6 +/- 19 sec); format: functional
Method in brief: (§1)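 Rat forced swimming test (Porsolt): test substances given orally, and immobility time in seconds is recorded as mean ± SEM. Imipramine serves as the reference antidepressant.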

Rattus norvegicus [6] = test: Antidepressant activity in rat assessed as immobility time at 20 mg/kg, po by forced swimming test (reference value: 158.7 +/- 8.9 sec); format: functional; method in brief: as §1
Rattus norvegicus [7] = test: Antidepressant activity in rat assessed as immobility time at 20 mg/kg, po by forced swimming test (reference value: 138.6 +/- 12 sec); format: functional
Rattus norvegicus [8] = test: Antidepressant activity in rat assessed as immobility time at 20 mg/kg, po by forced swimming test (reference value: 150.3 +/- 11.1 sec); format: functional; method in brief: as §1
D(4) dopamine receptor = molecular target: T2, D(4) dopamine receptor (Homo sapiens, UniProt P21917); test: Binding affinity to dopamine D4 receptor
T2 sequence (P21917 whole entry): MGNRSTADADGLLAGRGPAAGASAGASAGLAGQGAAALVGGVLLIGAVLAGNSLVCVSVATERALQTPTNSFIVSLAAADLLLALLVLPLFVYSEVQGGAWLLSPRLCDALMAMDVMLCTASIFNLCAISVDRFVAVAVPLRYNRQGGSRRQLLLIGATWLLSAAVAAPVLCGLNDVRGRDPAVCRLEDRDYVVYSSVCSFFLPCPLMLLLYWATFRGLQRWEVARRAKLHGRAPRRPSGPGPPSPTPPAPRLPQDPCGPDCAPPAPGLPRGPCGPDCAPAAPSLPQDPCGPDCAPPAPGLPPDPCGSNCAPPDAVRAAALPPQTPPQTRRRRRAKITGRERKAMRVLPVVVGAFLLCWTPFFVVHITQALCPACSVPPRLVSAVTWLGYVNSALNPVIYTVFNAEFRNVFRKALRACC

Rattus norvegicus [9] = test: Antidepressant activity in rat assessed as immobility time at 5.2 mg/kg, po by forced swimming test (reference value: 169.6 +/- 19 sec); format: functional; method in brief: as §1
Rattus norvegicus [10] = test: Antidepressant activity in rat assessed as immobility time at 7.6 mg/kg, po by forced swimming test (reference value: 169.6 +/- 19 sec); format: functional; method in brief: as §1
Rattus norvegicus [11] = test: Antidepressant activity in rat assessed as immobility time at 1.3 mg/kg, po by forced swimming test (reference value: 169.6 +/- 19 sec); format: functional; method in brief: as §1
Rattus norvegicus [12] = test: Antidepressant activity in rat assessed as immobility time at 2.6 mg/kg, po by forced swimming test (reference value: 169.6 +/- 19 sec); format: functional; method in brief: as §1
Rattus norvegicus [13] = test: Antidepressant activity in rat assessed as immobility time at 0.6 mg/kg, po by forced swimming test (reference value: 169.6 +/- 19 sec); format: functional; method in brief: as §1
[14] = molecular target: T3, Corticotropin-releasing factor receptor 1 (Homo sapiens, UniProt P34998); test: Inhibition of recombinant CRF1 receptor expressed in CHO cells assessed as inhibition of CRF-induced cAMP formation; format: functional, cell-based
T3 sequence (P34998 whole entry): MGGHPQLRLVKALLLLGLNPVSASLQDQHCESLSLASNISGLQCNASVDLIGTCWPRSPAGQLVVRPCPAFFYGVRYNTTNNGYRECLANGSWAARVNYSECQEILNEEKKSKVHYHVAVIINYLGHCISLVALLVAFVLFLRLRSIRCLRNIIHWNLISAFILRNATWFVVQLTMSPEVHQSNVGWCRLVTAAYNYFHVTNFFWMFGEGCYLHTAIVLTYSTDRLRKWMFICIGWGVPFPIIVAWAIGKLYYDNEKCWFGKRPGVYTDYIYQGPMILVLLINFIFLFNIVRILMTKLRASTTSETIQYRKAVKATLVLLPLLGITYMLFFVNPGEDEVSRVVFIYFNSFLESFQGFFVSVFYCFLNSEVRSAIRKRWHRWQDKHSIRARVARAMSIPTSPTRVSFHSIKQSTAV

D(3) dopamine receptor = D(3) dopamine receptor (Homo sapiens, UniProt P35462); test: Binding affinity to dopamine D3 receptor
Chain of D(3) dopamine receptor (P35462 whole entry): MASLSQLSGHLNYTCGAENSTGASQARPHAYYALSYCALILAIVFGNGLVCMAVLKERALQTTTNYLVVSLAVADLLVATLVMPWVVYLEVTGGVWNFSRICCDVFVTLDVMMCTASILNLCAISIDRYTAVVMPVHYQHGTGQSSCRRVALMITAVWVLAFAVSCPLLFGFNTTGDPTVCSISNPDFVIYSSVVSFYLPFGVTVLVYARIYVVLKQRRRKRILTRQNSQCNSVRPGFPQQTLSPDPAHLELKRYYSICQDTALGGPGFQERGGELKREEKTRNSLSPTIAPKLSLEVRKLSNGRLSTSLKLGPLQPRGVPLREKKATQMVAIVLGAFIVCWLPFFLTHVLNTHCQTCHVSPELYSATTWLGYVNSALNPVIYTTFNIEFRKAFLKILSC

Rattus norvegicus [15] = test: Antidepressant activity in rat assessed as immobility time at 0.5 mg/kg, po by forced swimming test (reference value: 158.7 +/- 8.9 sec); format: functional; method in brief: as §1
Rattus norvegicus [16] = test: Reduction in %5HT1A receptor mRNA expression in rat hippocampus at 0.2 mg/kg, po, qd for 8 weeks; format: functional; set-up: scale not given: the % may be the effect or the level left
[17] = molecular target: T3, Corticotropin-releasing factor receptor 1; test: Inhibition of CRF1 receptor
Rattus norvegicus [18] = test: Reduction in corticotropin-releasing hormone mRNA expression in rat hyphalamic paraventricular nucleus at 0.2 mg/kg, po, qd for 8 weeks; format: functional; set-up: scale not given: the % may be the effect or the level left
[19] = Plasma concentration in po dosed rat after 270 mins; format: ADME, organism-based
Method in brief: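 Rats were fed the pure compound orally, and plasma concentration was followed over time, including the 270 min point. AUC was expressed relative to the compound given alone, set at 100%.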

Rattus norvegicus [20] = test: Antidepressant activity in rat assessed as immobility time at […], po by forced swimming test (reference value: 158.7 +/- 8.9 sec); format: functional
[21] = Permeability across basolateral to apical side in human Caco-2 cells; format: ADME, cell-based; settings: read-out: permeability
Method in brief: (§2)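 Caco-2 colon adenocarcinoma cells were grown as monolayers in Transwell chambers, and compound was dosed to the apical or the basolateral side. Transport was measured apical to basolateral (absorption) and basolateral to apical (efflux). The result is given as apparent permeability in cm/s.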

[22] = Permeability across apical to basolateral side in human Caco-2 cells; format: ADME, cell-based; settings: read-out: permeability; method in brief: as §2
Rattus norvegicus [23] = test: Antidepressant activity in rat assessed as immobility time at 0.08 mg/kg, po by forced swimming test (reference value: 158.7 +/- 8.9 sec); format: functional; method in brief: as §1

For `O=C(O)[C@H]1O[C@@H](Oc2c(-c3ccc(O)c(O)c3)oc3cc(O)cc(O)c3c2=O)[C@H](O)[C@@H](O)[C@@H]1O` [MIQUELIANIN], the Ki [1] was 4060 nM.
With `C[C@@H]1O[C@@H](O[C@H]2C(=O)c3c(O)cc(O)cc3O[C@@H]2c2ccc(O)c(O)c2)[C@H](O)[C@H](O)[C@H]1O` [ASTILBIN] the Time (Rattus norvegicus [2]) was 148.6 s and the Time (Rattus norvegicus [3]) was 163.7 s.
Compound `O=c1cc(-c2ccc(O)c(-c3c(O)cc(O)c4c(=O)cc(-c5ccc(O)cc5)oc34)c2)oc2cc(O)cc(O)c12` [AMENTOFLAVONE] has a Ki [4] of 36.5 nM.
`O=c1c(O[C@@H]2O[C@H](CO)[C@@H](O)[C@H](O)[C@H]2O)c(-c2ccc(O)c(O)c2)oc2cc(O)cc(O)c12` [ISOQUERCETIN] showed a Time (Rattus norvegicus [2]) of 100.4 s.
`O=c1c(-c2c(O)cc(O)c3c(=O)cc(-c4ccc(O)cc4)oc23)c(-c2ccc(O)cc2)oc2cc(O)cc(O)c12` gave an IC50 (Cytochrome P450 3A4) of 80 nM.
Compound `CN(C)CCCN1c2ccccc2CCc2ccccc21` [IMIPRAMINE] has a Time (Rattus norvegicus [5]) of 95.4 s, a Time (Rattus norvegicus [6]) of 97.1 s and a Time (Rattus norvegicus [7]) of 77.5 s. It also gave a Time (Rattus norvegicus [8]) of 86.1 s.
Work on `C[C@@H]1O[C@@H](Oc2c(-c3ccc(O)c(O)c3)oc3cc(O)cc(O)c3c2=O)[C@H](O)[C@H](O)[C@H]1O` [QUERCITRIN] yielded a Time (Rattus norvegicus [2]) of 149.9 s and a Time (Rattus norvegicus [3]) of 162.3 s.
Work on `O=c1c(O)c(-c2ccc(O)c(O)c2)oc2cc(O)cc(O)c12` [QUERCETIN] yielded a Ki (D(4) dopamine receptor) of 7850 nM.
Compound `O=c1c(O[C@@H]2O[C@H](CO)[C@H](O)[C@H](O)[C@H]2O)c(-c2ccc(O)c(O)c2)oc2cc(O)cc(O)c12` [HYPEROSIDE] has a Time (Rattus norvegicus [9]) of 149.2 s, a Time (Rattus norvegicus [10]) of 158.8 s and a Time (Rattus norvegicus [11]) of 109.5 s. For the same compound, the Time (Rattus norvegicus [12]) was 133.7 s and the Time (Rattus norvegicus [13]) was 101.2 s.
Compound `Cc1cc(O)c2c(=O)c3c(O)cc(O)c4c5c(O)cc(O)c6c(=O)c7c(O)cc(C)c8c1c2c(c34)c(c78)c65` [HYPERICIN] has an IC50 [14] of 300 nM, a Ki (D(3) dopamine receptor) of 34.5 nM and a Time (Rattus norvegicus [15]) of 147.8 s. It also gave an Activity (Rattus norvegicus [16]) of 11%, an IC50 [17] of 300 nM and an Activity (Rattus norvegicus [18]) of 16%. The IC50 (Cytochrome P450 3A4) was 8700 nM, the concentration at 4.5 h [19] was 6 ng/mL and the Time (Rattus norvegicus [20]) was 110.2 s. For the same compound, the Papp B→A [21] was 12 ×10⁻⁶ cm/s, the Papp A→B [22] was 0.25 ×10⁻⁶ cm/s and the Time (Rattus norvegicus [23]) was 154.7 s.
